# Hits are enriched below; roughly 3.5% of the tested compounds scored in any of these assays.
# Env fusion inh – inhibitors of HIV Env-mediated cell fusion; inhibition, % at 12.3 µM; HeLa-JRFL Env/CEM21 cell fusion, luciferase; hit rate 1.1% among 360,000; AID 651610;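 active = mean replicate inhibition score of at least 50 and every replicate individually at or above 50; inconclusive = only one of the two criteria met; inactive = mean below 50 and not all replicates reaching 50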;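 also: 0% = plate neutral controls and 100% = maraviroc near 300 nM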
# FN deposition inh – fibronectin deposition inhibition. AH1F fibroblasts, Alexa488-fibronectin deposition fluorescence, overnight. inhibition, % at 12.6 µM. hit rate 0.086% among 350,000. AID 743247;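 active = mean inhibition across replicates of 30% or more, regardless of how many single replicates reach that level; inconclusive = mean under 30% yet at least half of replicates reach 30%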;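 also: positive control wells lacked labelled fibronectin entirely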
#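 Material: AH1F fibroblasts assembling fluorescent fibronectin matrix; amount: 10000 AH1F cells/well; medium: DMEM, 2% serum; reagent: Alexa488-fibronectin, 24 nM final in well; dosing: single compound dose, delivered by pin transfer; incubation: 1 h adhesion, overnight exposure; detection: fluorescence after three HBSS washes, excitation 485 nm, emission 525 nm; measure: fibronectin deposition inhibition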
# rRNA inh HTS – inhibits bacterial ribosomal RNA function over humanized ribosomes | GFP signal change (wild-type ribosome), % (concentration not given with the values) | E. coli WT GFP vs humanized-ribosome RFP mutants, fluorescence, 24 h; hits give low values; DMSO median 0, no signal -100 | hit rate 1.6% among 350,000;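 active = significant combined selectivity score with lowered wild-type GFP, culture density cut under 30%, mutant RFP and density less affected; inactive = any of these conditions unmet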
# PglD DTNB – blocks C. jejuni PglD acetyltransferase activity | purified PglD enzyme, DTNB colorimetric CoA detection | hit rate 0.098% among 360,000 | inhibition, % at 12.5 µM; in the data active = inhibition above about 16%, passing the limit was not always enough; inconclusive = no clear call, values can overlap the other calls
# PGC1a acetyl inh – modulators of PGC1a acetylation. U2OS PGC1a acetylation, AlphaScreen anti-acetyl-lysine; with virally co-expressed GCN5 acetyltransferase. inhibition, % at 15.6 µM. hit rate 0.17% among 350,000. AID 651687;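 active = every replicate shows inhibition of at least 40%; inconclusive = mean inhibition at least 40% but some replicate below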;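 also: 0% = neutral control wells and 100% = positive control wells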
# DENV2 CPE – protects cells from dengue virus 2 cytopathic effect; DENV2-infected cells, cytopathic effect rescue, plate reader; CPE inhibition, % at 9.99 µM; hit rate 1.7% among 350,000; in the data active = CPE inhibition above about 20%, passing the limit was not always enough; inconclusive = no clear call, values can overlap the other calls; tested in BHK-21 cells;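 also: 0% = median of neutral control wells and 100% = median of positive control wells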
# * = called active by the depositor; i = inactive; ? = inconclusive; / = no result given; ! = not active in a repeat; [ ] = remark or other dose.
SMILES,Env fusion inh,FN deposition inh,rRNA inh HTS,PglD DTNB,PGC1a acetyl inh,DENV2 CPE
O=C(NCC[C@H]1CC[C@H](NS(=O)(=O)c2cccc(F)c2)[C@@H](CO)O1)C1CCCCC1,-7.4[16.7 µM],9.2,-3.4,-0.7,-0.4,-2.2
C[C@@H]1CN([C@H](C)CO)C(=O)CCCn2cc(nn2)CO[C@@H]1CN(C)Cc1cccc(C(=O)O)c1,/,1.1,1.8,-2.1,-0.5,-4.1
CN1c2ccc(C3=CCCCC3)cc2[C@@H]2[C@@H](CCN2C(=O)C2CC2)[C@@H]1CO,/,8.1,-13.3,/,/,6.5
CCCNC(=O)C[C@@H]1CC[C@H]2[C@@H](COC[C@H](O)CN2C(=O)Nc2ccccc2OC)O1,/,1.5,5.4,-2.6,0.6,9.2
CO[C@@H]1CN(C)C(=O)c2ccc(NC(=O)Nc3cc(F)ccc3F)cc2OC[C@H](C)N(C(=O)c2ccccn2)C[C@H]1C,/,-1.8,-2.7,1.3,2.0,26.3*
CCOc1ccc2nc(NCCNC(=O)Nc3ccccc3)c(C#N)cc2c1,-73.3,-4.4,/,1.6,64.2*,/
O=S(=O)(c1ccc(Cl)cc1)c1snnc1-c1ccccc1,/,/,/,-34.6,41.8*,/
CCC(=O)N1CC2(C1)[C@@H](c1ccccc1)[C@@H](CO)N2C(=O)c1cccnc1,/,/,4.2,/,-5.7,29.2*
C[C@@H]1CN([C@H](C)CO)C(=O)c2cc(-c3cncnc3)cnc2O[C@H]1CN(C)C(=O)c1ccccc1F,-10.7[16.7 µM],/,-0.2,1.1,-1.7,-5.5
O=[N+]([O-])c1ccccc1/C=C/CN1CCN(Cc2ccc3c(c2)OCO3)CC1,2.8,-1.8,-5.4,6.9,-10.7,47.3*
O=C(C[C@H]1C[C@@H]2c3cc(NC(=O)NC4CCCC4)ccc3O[C@@H]2[C@@H](CO)O1)NCc1cc(F)ccc1F,27.9[16.7 µM],-19.9,-2.2,-9.4,3.2,1.7
CCC/C(C#Cc1ccc(N(C)C)cc1)=C1/c2ccccc2C(=O)N1c1ccccc1,-7.7,/,9.6,-10.9,-3.4,12.5
CCn1c2ccccc2c2nc3cc(OC)c(OC)cc3nc21,-60.8,35.0*,/,-1.1,-3.7,/
Cc1cccc(S(=O)(=O)N[C@@H]2CC[C@H](CCNS(=O)(=O)c3ccccc3F)O[C@H]2CO)c1,-10.1[16.7 µM],-8.7,1.2,-0.5,3.4,2.7
COc1ccccc1N1CCN(C(=O)Cn2c(=O)oc3cc(S(=O)(=O)N4CCCC4)ccc32)CC1,5.5,-0.7,-5.1,/,-13.1,32.7*
C[C@@H]1CN([C@H](C)CO)S(=O)(=O)c2ccc(C3=CCCC3)cc2O[C@H]1CN(C)Cc1ccccc1,33.4[16.7 µM],/,0.2,-0.3,-13.2,-9.2
COc1ccc(CONc2ncnc3nonc23)cc1[N+](=O)[O-],1.7,-3.3,-25.4*,/,/,-3.0
C/C(=N\Nc1nc2ccccc2[nH]1)c1ccc(N2CCOCC2)cc1,-68.1,/,-48.4*,/,-16.6,-0.6
CN=CC1=C(O)CC(C)(C)CC1=O,/,/,/,-2.6,2.8,/
CCCn1c(SCC(=O)Nc2nc3c(s2)CCCC3)nc2c1c(=O)n(C)c(=O)n2C,40.4,7.8,/,-4.3,/,/
C[C@@H]1CN([C@@H](C)CO)C(=O)c2cccc(N(C)C)c2O[C@H]1CN(C)Cc1ccc(-c2ccccc2)cc1,15.0[16.7 µM],/,-0.2,4.8,-16.2,-2.2
C#CCn1ccc(O)c(Cc2c(F)cccc2Cl)c1=O,0.0,4.5,2.3,8.1,-8.3,-0.1
Cc1ccc([C@@H]2CC=C(C(=O)O)[C@H](c3ccc(Br)cc3)N2S(=O)(=O)c2ccc(C)cc2)cc1,i,-0.8,-32.4,9.0,-3.0,4.4
O=C(c1ccc2c(c1)OCO2)N1CC(=O)N2[C@H](CO)[C@@H](c3ccc(C#CCC4CCCC4)cc3)[C@@H]2C1,/,/,2.5,/,-17.1,-6.8
Cc1ccc(NS(=O)(=O)c2cc(C(=O)N(C)C3CCN(C)CC3)ccc2Cl)cc1Cl,75.1*,-2.1,1.7,2.6,-5.3,7.9
SMILES,Env fusion inh,FN deposition inh,rRNA inh HTS,PglD DTNB,PGC1a acetyl inh,DENV2 CPE
CCOc1ccc(-c2c(=O)n(OCC)c3ccccc3[n+]2[O-])cc1,-6.3,0.6,8.3,-6.4,1.3,0.4
CCC(=O)N1CC2(C1)[C@@H](c1ccc(-c3ccccc3C)cc1)[C@@H](CO)N2C(=O)CC,/,-1.1,-5.2,/,/,36.8*
CNC(=O)C[C@@H]1CC[C@H]2[C@H](COc3ccc(NC(=O)c4cc(F)cc(F)c4)cc3C(=O)N2C)O1,0.3[16.7 µM],2.2,-1.9,-6.7,28.6,-2.8
COc1ccc(NC(=O)CSc2n[nH]c(-c3ccccc3)n2)cc1S(N)(=O)=O,5.9,-1.9,1.4,-0.2,-0.7,52.5*
NC(=O)CC(NC(=O)Cc1cccc2ccccc12)c1ccc(N2CCC(N3CCCCC3)CC2)c([N+](=O)[O-])c1 (stereo not given),12.1,-7.7,5.5,4.4,4.1,23.4*
CC(=O)Nc1nc(-c2ccc3c(c2)CC(C)N3C(=O)C2CC2)c(C)s1 (stereo not given),58.6*,-8.0,0.9,-3.1,12.0,0.7
C[C@@H]1CN([C@@H](C)CO)C(=O)Cc2cc(NC(=O)Nc3ccc(F)cc3)ccc2O[C@H]1CN(C)Cc1ccc2c(c1)OCO2,/,-13.5,-15.9,-1.4,-8.3,8.9
Fc1ccc(C(c2nnnn2CCc2ccccc2)N2CCCc3ccccc32)cc1 (stereo not given),90.2*,-15.5,/,-6.3,-24.9,/
C[C@@H]1CCCCO[C@H](CN(C)S(=O)(=O)c2ccccc2)[C@H](C)CN([C@@H](C)CO)C(=O)c2cc(NC(=O)Nc3ccc(C(F)(F)F)cc3)ccc2O1,6.7[16.7 µM],0.0,2.0,-0.9,3.2,22.7*
C[C@@H]1CN([C@H](C)CO)C(=O)c2cc(NC(=O)Nc3ccc(F)cc3)ccc2O[C@@H](C)CCCCO[C@@H]1CN(C)Cc1ccc2c(c1)OCO2,27.4[16.7 µM],/,-16.7,-3.3,7.2,23.2*
O=C(Cc1cccnc1)N1CC2(C1)[C@H](c1ccccc1)[C@@H](CO)N2C(=O)C1CCOCC1,/,-1.3,4.2,/,18.5,-12.5
COCCCNC(=O)CN(CCc1ccccc1)S(=O)(=O)c1ccc(OC)cc1,14.8,2.1,-23.9*,/,1.5,?
CN1CCCCN2[C@@H](CO)[C@@H](c3ccc(-c4ccc(F)cc4)cc3)[C@@H]2C1,/,-5.7,2.4,-0.7,-1.4,?
Cc1noc(C)c1S(=O)(=O)N(C)C[C@@H]1Oc2ccc(NC(=O)Nc3ccccc3)cc2CC(=O)N([C@@H](C)CO)C[C@@H]1C,84.8*[16.7 µM],/,4.7,/,-1.4,/
O=S(Cc1ccc(Br)cc1)Cc1nnc(SCc2c(F)cccc2Cl)n1-c1ccccc1 (stereo not given),/,-12.4,/,/,/,/
Cn1nc(C(F)(F)F)c2cc(C(=O)Nc3ccc(F)cc3)sc21,-5.1,-4.1,1.0,/,/,-1.0
